High-throughput results deposited in PubChem BioAssay by The Scripps Research Institute Molecular Screening Center.
Sampled rows, rich in hits. Any-hit rate of the full collection: about 2.9%.
CHO parental Ca = counter-screen: ATP calcium response change in parental CHO cells; parental CHO-K1, ATP-induced calcium, Fluo-8 fluorescence; 330,000 compounds, 0.63% hits; inhibition, % at 5.6 µM;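 active means inhibition above that plate's mean sample inhibition plus 3 SD, cut at about 26% in these data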
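Test system: untransfected parental CHO cell line; also added: ATP stimulus; dosing: 5.6 µM, single dose; signal: calcium-sensitive Fluo-8 fluorescence; measure: percent inhibition of ATP-evoked calcium rise, normalized to controls; benchmarks: low control ATP plus DMSO, high control DMSO only; replication: one well per compound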
CHO-K1 Ca antag = counter-screen for M1 antagonists: effect in parental CHO-K1 cells. ATP-induced calcium, Fluo-8 fluorescence. inhibition, % at 3 µM. 360,000 compounds, 0.6% hits. AID 602250;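 active means inhibition above a per-plate cutoff, the plate's mean sample inhibition plus 3 SD, cut at about 24% in these data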
CHO-K1 Ca PAM = nonselective activator or artifact in parental CHO-K1 calcium assay. ATP EC20, Fluo-8 calcium fluorescence; 0% at ATP EC20, 100% at ATP max. AID 602247. activation, % at 3 µM. 360,000 compounds, 0.02% hits;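 active means activation above the run cutoff, the mean activation of all test compounds plus 3 SD, cut at about 40% in these data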;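 further: peak over basal fluorescence ratio in a 140 s read after ATP addition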
OX1R antag-1 = OX1R (human) antagonism; O43613; OX1R-expressing cells, FRET antagonist read-out; inhibition, % at 6.6 µM; 330,000 compounds, 1.8% hits; AID 485270; in the data active means inhibition mostly above about 38%, no sharp cut-off; inactive means mostly below about 40%
Target sequence (O43613 whole entry, looked up): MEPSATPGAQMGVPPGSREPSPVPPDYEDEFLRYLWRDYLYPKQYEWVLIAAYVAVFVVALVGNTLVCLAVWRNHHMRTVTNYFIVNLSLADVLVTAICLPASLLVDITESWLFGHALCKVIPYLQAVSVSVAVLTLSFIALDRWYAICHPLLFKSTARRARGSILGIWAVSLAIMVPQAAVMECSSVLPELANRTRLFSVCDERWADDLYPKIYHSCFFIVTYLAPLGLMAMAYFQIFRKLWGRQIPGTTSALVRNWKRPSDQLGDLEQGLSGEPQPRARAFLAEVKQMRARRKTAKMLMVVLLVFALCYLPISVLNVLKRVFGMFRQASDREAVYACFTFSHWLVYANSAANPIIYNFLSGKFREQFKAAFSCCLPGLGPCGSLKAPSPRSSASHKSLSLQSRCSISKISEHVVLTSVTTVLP
OX1R antag-2 = blocks the human orexin 1 receptor; 330,000 compounds, 0.43% hits; inhibition, % at 5 µM; CHO/OX1R cells, Fluo-8 calcium fluorescence, orexin A; AID 434989; O43613;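 active means inhibition above its plate's threshold, mean inhibition of all tested compounds on the plate plus 3 SD, cut at about 37% in these data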
M1 ag parental = M1 agonist counterscreen hit in parental CHO-K1 cells; Fluo-8 calcium fluorescence; scaled to maximal ATP response, vehicle zero; activation, % at 3 µM; 360,000 compounds, 0.48% hits; AID 602248; in the data active means activation above about 15%;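 further: untransfected CHO-K1 host cells lacking M1 receptor as counterscreen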
Large screens that a line does not name were inactive.

CC(C)C1N(C(N)=S)N=CC1(C)C (stereo not drawn)	none
CN(C(=O)c1ccncc1)C1CCCCC1	none
CCCCn1c(N)c(N(CCOC)C(=O)CN2C(=O)NC3(CC(C)CC(C)(C)C3)C2=O)c(=O)[nH]c1=O (stereo not drawn)	none (no result: CHO parental Ca, OX1R antag-1, OX1R antag-2)
CCCCCCCCCCCCCCCC[n+]1cccc(C(=O)N(CC)CC)c1	CHO parental Ca 57
C[C@H](O)[C@@H]1C(=O)N2CCc3ccc(N4CCN(C)CC4)cc3[C@@H]2C[C@@H]1N(C)C(=O)NC1CCCCC1	none (no result: CHO parental Ca, OX1R antag-1, OX1R antag-2)
Cc1cccc(OC(C)C(=O)OCC(=O)Nc2sccc2C(N)=O)c1 (stereo not drawn)	M1 ag parental 15.5
CC(C)(C)N(Cc1ccccc1)C(=O)COC(=O)C1CC1	none
CCCS(=O)(=O)c1nc(S(=O)(=O)c2ccc(C)cc2)c(N2CCc3ccccc3C2)s1	none
O=C(Nc1cccc([N+](=O)[O-])c1)NC1CCCCCCC1	M1 ag parental 16.3 (no result: CHO parental Ca, OX1R antag-1, OX1R antag-2)
O=C(COC(=O)c1ccc2c(c1Cl)C(=O)c1ccccc1C2=O)NC1CCCCC1	none
S=C(NCc1ccc(Cl)cc1)Nc1ccncc1	CHO parental Ca 52, CHO-K1 Ca antag 31, M1 ag parental 21
C#CCOC(=O)CCCNc1ccc([N+](=O)[O-])cc1[N+](=O)[O-]	OX1R antag-1 46
CC(C)(C)CC(C)(C)NC(=S)Nc1ccc2nc(-c3ccccn3)c(-c3ccccn3)nc2c1	none
CCSc1nnc2ccc(-c3ccc(OC)c(OC)c3)nn12	OX1R antag-1 39.2
COc1ccc(/C=C2\N=C(SC)NC2=O)cc1	none
O=C(CCC1CCN(C(=O)c2cncs2)CC1)Nc1ccccc1	none
CCCCCOc1ccc(NC(=O)C(=O)NCC2CCCN2CC)cc1 (stereo not drawn)	CHO-K1 Ca antag 25
N#Cc1ccc(Nc2nc(-c3ccc(O)cc3O)cs2)cc1C(F)(F)F	OX1R antag-1 53
COc1ccc(S(=O)(=O)N(Cc2cccs2)C2CCCC2)cc1	CHO parental Ca 44, OX1R antag-2 54
O=C(OCC(=O)N1CCN(c2ccccc2)CC1)c1ccncc1	none
Cc1nn(C2CCS(=O)(=O)C2)c(C)c1CN(C)C(=O)c1ccc(F)cc1 (stereo not drawn)	none (no result: CHO parental Ca, OX1R antag-1, OX1R antag-2)
O=C1NC(=S)NC1=Cc1ccc2c(c1)CCC2	none (no result: CHO parental Ca, OX1R antag-1, OX1R antag-2)
Cc1cccc2sc(N3CCN(C(=O)c4cccs4)CC3)nc12	none
COc1cccc(-c2c(NC(=O)c3ccco3)n(-c3ccc(C)cc3)nc(C)c2=O)c1	CHO-K1 Ca antag 32
Cc1ccc(C(=O)N[C@H](C(=O)Nc2sccc2C(N)=O)C(C)C)cc1	none
CN(C)CCCN1C(=O)c2cc3ccccc3cc2C1=O	none
O=[N+]([O-])c1cc(F)cc(F)c1Nc1ccc(F)cc1	none (no result: CHO parental Ca, OX1R antag-1, OX1R antag-2)
Cc1cc2oc(C(=O)Nc3ccc(S(N)(=O)=O)cc3)c(C)c2cc1Cl	CHO-K1 Ca antag 28
NC(=O)NN=C1C2CCCC1C(c1ccccc1)NC2c1ccccc1 (stereo not drawn)	none
O=[N+]([O-])c1cccc(NC(=S)Nc2nc(-c3ccccc3Cl)cs2)c1	CHO parental Ca 64
Cc1nn(CC(=O)NC2CCC(C)CC2)c(=O)c(C#N)c1C (stereo not drawn)	OX1R antag-1 44
CC1CCC(NS(=O)(=O)c2ccc(N3CCCC3=O)cc2)CC1 (stereo not drawn)	M1 ag parental 19.5
Cc1nnc(NC(=O)c2ccco2)s1	CHO-K1 Ca antag 26
COc1ccc(NS(=O)(=O)c2ccc(-c3coc(C)n3)cc2)cc1OC	CHO parental Ca 50, CHO-K1 Ca antag 50, M1 ag parental 20
O=C(NC1CCCC1)c1cc(COc2ccc3ncccc3c2)on1	CHO parental Ca 52
Cc1c(C(=O)OCC(=O)Nc2ccc(N3CCOCC3)cc2)oc2ccccc12	none
COc1ccc(CN(CCN(C)C)c2ccccn2)cc1	none (no result: CHO-K1 Ca antag, CHO-K1 Ca PAM, M1 ag parental)
O=C(CSc1cn(CCNC(=O)c2cccs2)c2ccccc12)NCC1CCCO1 (stereo not drawn)	none
CC(C)NC(=O)N(C)C[C@H]1OCCCC[C@H](C)Oc2ccc(NS(=O)(=O)c3ccccc3)cc2C(=O)N([C@H](C)CO)C[C@H]1C	none (no result: CHO parental Ca, OX1R antag-1, OX1R antag-2)
O=C1CCCc2[nH]nc(-c3cccnc3)c21	CHO-K1 Ca antag 26
Cc1ccc(C)c(NC(=O)CN(C)C(=O)c2ccc(S(=O)(=O)N(C)c3ccccc3)cc2)c1	OX1R antag-1 30
COc1ccc(NC(=O)CN2CCN(c3ccc(Cl)cc3)CC2)c(OC)c1	CHO-K1 Ca PAM 42
COc1ccc(N(CC(=O)Nc2ccc(OC)c(OC)c2)S(=O)(=O)c2ccccc2)cc1Cl	none
CC1Cc2ccccc2N1C(=O)c1ccc(N2CCCCC2)c([N+](=O)[O-])c1 (stereo not drawn)	OX1R antag-1 50
COc1cccc(/C=N/Nc2nnc(C)n2N)c1O	OX1R antag-1 71
COc1ccccc1CCNC(=O)CSc1nnc2ccc(-c3ccncc3)nn12	OX1R antag-1 39.2
COCCN(CC(=O)Nc1ccccc1C(F)(F)F)C(=O)/C=C/c1ccc2ccccc2n1	OX1R antag-1 53
CCOC(=O)[C@H]1[C@H]2COc3cc(OC)ccc3[C@@H]2N2C(=O)N(c3cccc(Cl)c3)C(=O)[C@@]12C	none
Cn1c2ccccc2c2n[nH]c(=O)nc21	none
COc1cccc(C2c3[nH]c4ccccc4c3C[C@H]3C(=O)N(c4ccccc4C(=O)N4CCC(C(=O)O)CC4)C(=O)N23)c1 (stereo partly drawn)	none
COc1ccc(-c2[nH]ncc2N=Nc2cc(C)cc(C)c2)cc1	none
CCOc1ccc2[nH]c(C(=O)N/N=C/c3ccccc3OC)cc2c1	none
CCOC(=O)C1CCN(C(=O)c2cc(S(=O)(=O)N3CCOCC3)ccc2C)CC1	none
NS(=O)(=O)c1ccc(CCNC(=O)CN2C(=O)NC(c3ccccc3)(c3ccccc3)C2=O)cc1	none
COc1ccc(/[N+]([O-])=C/c2ccco2)cc1	none
COc1ccc(C2/C=C\CN(S(=O)(=O)c3ccc(C)cc3)CC(=O)N2Cc2cccc(F)c2)cc1 (stereo not drawn)	OX1R antag-1 50
Cc1cnc(N2C(=O)c3ccc([N+](=O)[O-])cc3C2=O)s1	none
COc1ccc(Cl)cc1NC(=O)CN(C)C(=O)c1sc2ccccc2c1Cl	none
CCCCOc1ncnc2c1[nH]c1ccc(F)cc12	CHO parental Ca 32, CHO-K1 Ca antag 28, M1 ag parental 16
Cc1ccc(NCC(=O)Nc2ccc(F)c(Cl)c2)cc1S(=O)(=O)N1CCOCC1	none (no result: CHO parental Ca, OX1R antag-1, OX1R antag-2)
O=C(CNC(=O)C1CCCCC1)Nc1cc(Cl)ccc1Cl	CHO-K1 Ca antag 25
CC1=NN(C(=O)CCc2ccc3c(c2)OCO3)C(O)(C(F)(F)F)C1 (stereo not drawn)	none
Cc1cc(C)[n+](C)n1CC(O)Cn1c2ccccc2c2ccccc21 (stereo not drawn)	none
Cc1scc(C(=O)N/N=C/c2ccc([N+](=O)[O-])o2)c1C	OX1R antag-1 50.7
COc1ccccc1CN(C)C(=O)CSc1nnc(C2CC2)n1C1CC1	none
C[C@@H]1CN([C@H](C)CO)C(=O)CCCn2nncc2CO[C@H]1CN(C)Cc1cccc(C(F)(F)F)c1	none (no result: CHO parental Ca, OX1R antag-1, OX1R antag-2)
Cc1nn(CC(O)CN2c3ccccc3Sc3ccccc32)c(C)c1Br (stereo not drawn)	M1 ag parental 18
